Laboratory results published in ChEMBL document CHEMBL3044720, “Phytotoxic Eremophilanes from Ligularia macrophylla” (J Agric Food Chem, 2007).
pIC50: −log10 of the molar value. Activity calls are given as the source filed them. The calls are words filed in the database; no cut-off is given here.

Experiments:
Cucumis sativus [1] = assay: Inhibition of photosynthetic electron transport rate in Cucumis sativa Straight Eight (cucumber) cotyledons assessed as chlorophyll fluorescence at 10 uM at 22 degC measured at 2 to 24 hr post-drug treatment under constant light by fluorometer analysis; format: functional, organism-based
How it was run: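 Cotyledon discs (8 mm) were cut from 6-day-old plants. Induced variable chlorophyll fluorescence was read on a pulse-modulated fluorometer before each disc was placed in 1 mL of 0.1% Tween 20, with or without treatment; the solvent control was 0.1% acetone. Discs were kept at 22 °C under continuous light and read again at 2, 4, 8 and 24 h. Each treatment was run in triplicate.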

Coptotermes formosanus [2] = assay: Antitermite activity against greater than third-instar stage of Coptotermes formosanus workers/1 soldier in compound-pretreated filter paper assessed as mortality at 0.5% at 26 degC after 13 days (reference value: 3.8 +/-4.8%); format: functional
How it was run: (§1)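 Test material in acetone (100 µL) was blotted onto 2.5 cm filter paper discs, dried several hours, then moistened with 100 µL water. Each dish held 20 workers (third instar or greater) and two soldiers. Dishes were kept at ca. 100% RH and 26 °C, with water-only controls. Four replicates came from different colonies. Mortality was scored daily for 3 weeks, reported as mean and SD, and compared by ANOVA with Fisher LSD (P < 0.05).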

Coptotermes formosanus [3] = assay: Antitermite activity against greater than third-instar stage of Coptotermes formosanus workers/1 soldier in compound-pretreated filter paper assessed as mortality at 0.5% at 26 degC after 6 days (reference value: 2.5 +/-5%); format: functional; how it was run: as §1
Coptotermes formosanus [4] = assay: Antitermite activity against greater than third-instar stage of Coptotermes formosanus workers/1 soldier in compound-pretreated filter paper assessed as mortality at 0.5% at 26 degC after 1 day (reference value: 0%); format: functional; how it was run: as §1
[5] = test system: Colletotrichum gloeosporioides; assay: Antifungal activity against Colletotrichum gloeosporioides assessed as growth inhibition at 10 ug after 4-5 days by direct bioautography; format: functional, organism-based
How it was run: (§2)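 Direct TLC bioautography against strawberry-anthracnose Colletotrichum isolates grown on PDA at 24 ± 2 °C under a 12 h photoperiod. Conidia were harvested from 7–10-day cultures and filtered. Developed plates carrying 10 µg/spot were sprayed with 10^5 spores/mL and held in a moisture chamber for 4 days at 26 °C with a 12 h photoperiod. Zone diameters were measured 4–5 days after treatment.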

Colletotrichum fragariae = assay: Antifungal activity against Colletotrichum fragariae assessed as growth inhibition at 10 ug after 4-5 days by direct bioautography; format: functional, organism-based; how it was run: as §2
Colletotrichum acutatum = assay: Antifungal activity against Colletotrichum acutatum assessed as diameter of growth inhibitory zone at 10 ug after 4-5 days by direct bioautography; format: functional; how it was run: as §2
Lactuca sativa [6] = assay: Phytotoxic activity against Lactuca sativa (lettuce) seeds assessed as inhibition of germination at 1 uM at 26 degC measured 7 days post-drug dose; format: functional, organism-based
How it was run: (§3)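 Each well held 5 mg lettuce or 10 mg bentgrass seed plus 250 µL of compound in water with 3% acetone final; acetone/water controls were included. Sealed plates were kept at 26 °C under continuous light (173 µmol/m²/s). Germination was rated visually on a 0–5 scale (0 = no effect, 5 = no germination/growth) against controls, after 7 days for lettuce and 12 days for bentgrass.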

Lactuca sativa [7] = assay: Phytotoxic activity against Lactuca sativa (lettuce) seeds assessed as inhibition of germination at 1000 uM at 26 degC measured 7 days post-drug dose; format: functional, organism-based; how it was run: as §3
Lactuca sativa [8] = assay: Phytotoxic activity against Lactuca sativa (lettuce) seeds assessed as inhibition of germination at 100 uM at 26 degC measured 7 days post-drug dose; format: functional, organism-based; how it was run: as §3
Lactuca sativa [9] = assay: Phytotoxic activity against Lactuca sativa (lettuce) seeds assessed as inhibition of germination at 10 uM at 26 degC measured 7 days post-drug dose; format: functional, organism-based; how it was run: as §3
Agrostis stolonifera [10] = assay: Phytotoxic activity against Agrostis stolonifera seeds assessed as inhibition of germination at 1 uM at 26 degC measured 12 days post-drug dose; format: functional, organism-based; how it was run: as §3
Agrostis stolonifera [11] = assay: Phytotoxic activity against Agrostis stolonifera seeds assessed as inhibition of germination at 1000 uM at 26 degC measured 12 days post-drug dose; format: functional, organism-based; how it was run: as §3
Agrostis stolonifera [12] = assay: Phytotoxic activity against Agrostis stolonifera seeds assessed as inhibition of germination at 100 uM at 26 degC measured 12 days post-drug dose; format: functional, organism-based; how it was run: as §3
Agrostis stolonifera [13] = assay: Phytotoxic activity against Agrostis stolonifera seeds assessed as inhibition of germination at 10 uM at 26 degC measured 12 days post-drug dose; format: functional, organism-based; how it was run: as §3
Coptotermes formosanus [14] = assay: Antitermite activity against greater than third-instar stage of Coptotermes formosanus workers/1 soldier in compound-pretreated filter paper assessed as filter paper consumption at 0.5% at 26 degC after 21 days (reference value: 41.4 +/-5.6 mg); format: functional
Coptotermes formosanus [15] = assay: Antitermite activity against greater than third-instar stage of Coptotermes formosanus workers/1 soldier in compound-pretreated filter paper assessed as mortality at 0.5% at 26 degC after 21 days (reference value: 3.8 +/-4.8%); format: functional; how it was run: as §1
Cucumis sativus [16] = assay: Inhibition of photosynthetic electron transport rate in Cucumis sativa Straight Eight (cucumber) cotyledons assessed as chlorophyll fluorescence at 100 uM at 22 degC measured at 2 to 24 hr post-drug treatment under constant light by fluorometer analysis; format: functional, organism-based
How it was run: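 8 mm cotyledon discs were cut from 6-day-old cucumber 'Straight Eight'. Variable chlorophyll fluorescence was read with a pulse-modulated fluorometer before treatment, then at 2, 4, 8 and 24 h. Discs sat in 1 mL 0.1% Tween 20 with 100 µM compound, 0.1% acetone solvent control or 10 µM atrazine, at 22 °C under continuous light; triplicate.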

Cucumis sativus [17] = assay: Induction of cell membrane integrity disruption in Cucumis sativus (cucumber) cotyledons assessed as electrolyte leakage at 25 degC by conductivity meter analysis; format: functional
How it was run: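 Twenty-five 4 mm cucumber cotyledon discs (~50 mg fresh weight) were bathed in 5 mL of 2% sucrose, 1 mM MES pH 6.5, with 1% (v/v) acetone final in controls and treatments. Incubation was at 25 °C in darkness. Leakage into the bathing medium was followed over time by conductivity; six replicates per treatment.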

Allium cepa [18] = assay: Inhibition of mitotic cell division in Allium cepa cv. Evergreen (onion) root tips assessed as cell count at telophase stage of cell cycle at 100 to 300 uM at 24 degC; format: functional, organism-based
Allium cepa [19] = assay: Inhibition of mitotic cell division in Allium cepa cv. Evergreen (onion) root tips assessed as cell count at anaphase stage of cell cycle at 100 to 300 uM at 24 degC; format: functional, organism-based
Allium cepa [20] = assay: Inhibition of mitotic cell division in Allium cepa cv. Evergreen (onion) root tips assessed as cell count at metaphase stage of cell cycle at 100 to 300 uM at 24 degC; format: functional, organism-based
Allium cepa [21] = assay: Inhibition of mitotic cell division in Allium cepa cv. Evergreen (onion) root tips assessed as cell count at prophase stage of cell cycle at 100 to 300 uM at 24 degC; format: functional, organism-based
Lemna aequinoctialis [22] = assay: Phytotoxic activity against three-frond Lemna paucicostata colonies assessed as growth inhibition at 100 uM after 4 days; format: functional, organism-based
How it was run: (§4)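 Hoagland medium at pH 5.5 was filter-sterilized, with compound added in acetone or EtOH (1% final); tested range 100 to 0.1 µM. Two three-frond colonies from 4–5-day-old stock cultures were placed per well. Total frond area was imaged on days 0–4, and % increase was taken relative to day 0. IC50 came from a four-parameter logistic fit in R drc.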

Lemna aequinoctialis [23] = assay: Phytotoxic activity against three-frond Lemna paucicostata colonies assessed as growth inhibition after 4 days; format: functional, organism-based; details: 96 h; how it was run: as §4

Row | Compound | mortality (Coptotermes formosanus [2]) [%] | mortality (Coptotermes formosanus [3]) [%] | mortality (Coptotermes formosanus [4]) [%] | inhibition (Lactuca sativa [6]) | inhibition (Lactuca sativa [7]) | inhibition (Lactuca sativa [8]) | inhibition (Lactuca sativa [9]) | inhibition (Agrostis stolonifera [10]) | inhibition (Agrostis stolonifera [12]) | inhibition (Agrostis stolonifera [13]) | Activity (Coptotermes formosanus [14]) [mg] | mortality (Coptotermes formosanus [15]) [%] | growth inhibition (GI) (Lemna aequinoctialis [22]) | also measured
1 | CCNc1nc(Cl)nc(NC(C)C)n1 |  |  |  |  |  |  |  |  |  |  |  |  |  | inhibition (Cucumis sativus [1]): inactive
2 | CC/C=C\C/C=C\C/C=C\CCCCCCCC(=O)O [LINOLENIC ACID] | 5 | 0 | 0 | inactive | inactive | inactive | inactive | inactive | inactive | inactive | 44.2 | 6.3 |  | growth inhibition (GI) [5]: inactive; growth inhibition (GI) (Colletotrichum fragariae): inactive; Activity (Colletotrichum acutatum): 2.9 mm; inhibition (Agrostis stolonifera [11]): inactive
3 | Cc1coc2c1[C@@H]1OC(=O)[C@H]3CCC[C@H](C2)[C@@]31C | 3.8 | 1.3 | 1.3 | inactive | inactive | inactive | inactive | inactive |  |  | 43.1 | 8.8 | inactive | inhibition (Cucumis sativus [16]): inactive; Activity (Cucumis sativus [17]): inactive; inhibition (Allium cepa [18]): inactive; inhibition (Allium cepa [19]): inactive; inhibition (Allium cepa [20]): inactive; inhibition (Allium cepa [21]): inactive
4 | CC1=C2C3OC(=O)[C@H]4CCC[C@H](C[C@@H]2OC1=O)[C@]34C (single isomer, unassigned) |  |  |  | inactive |  | inactive | inactive | inactive | inactive | inactive |  |  | inactive | inhibition (Agrostis stolonifera [11]): Active
5 | CCCCC/C=C\C/C=C\CCCCCCCC(=O)O [LINOLEIC ACID] | 5 | 3.8 | 2.5 | inactive | inactive | inactive | inactive | inactive | inactive | inactive | 44.6 | 6.3 |  | growth inhibition (GI) [5]: inactive; growth inhibition (GI) (Colletotrichum fragariae): inactive; Activity (Colletotrichum acutatum): 2.9 mm
6 | C=C1COC(=O)[C@@]12C[C@H]1CC[C@@H](OC(=O)/C(C)=C\C)[C@H](C)C1(C)C2 (single isomer, unassigned) | 2.5 | 2.5 | 0 | inactive |  | inactive | inactive | inactive | inactive | inactive | 40 | 2.5 | inactive | 
7 | C/C=C(/C)C(=O)O[C@@H]1c2c(C)coc2C[C@@]2(O)CCC[C@H](C)[C@@]12C | 16.3 | 3.8 | 1.3 | inactive |  | inactive | inactive | inactive |  | inactive | 16.5 | 18.8 |  | inhibition (Cucumis sativus [16]): Active; Activity (Cucumis sativus [17]): inactive; inhibition (Allium cepa [18]): inactive; inhibition (Allium cepa [19]): inactive; inhibition (Allium cepa [20]): inactive; inhibition (Allium cepa [21]): inactive; pIC50 (Lemna aequinoctialis [23]): 5.53
